Screening results from PubChem.
Shown are actives, neighbours in structure and some others; about 2.6% of the full set was active somewhere.
FGF22 binding = shifts melting point of recombinant human FGF22; AID 651658; activity (Tm shift, normalised), % at 9.99 µM; hit rate 1.5% among 340,000; Q9HCT0; recombinant FGF22 thermal shift, SYPRO orange fluorescence; percent of sucrose octasulfate shift, DMSO zero;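 active = mean Tm shift, scaled 0 neutral to 100 positive control, at about 1.3% or above, every replicate too, limit read from the data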
Target sequence (Q9HCT0 whole entry, looked up): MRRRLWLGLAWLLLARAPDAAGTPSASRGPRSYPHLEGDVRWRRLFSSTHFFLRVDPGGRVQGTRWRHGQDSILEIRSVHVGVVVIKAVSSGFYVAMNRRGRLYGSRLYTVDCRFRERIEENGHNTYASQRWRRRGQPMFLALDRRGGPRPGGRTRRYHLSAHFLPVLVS
SIRT5 block = sirtuin-5 (human) deacylase inhibition | Q9NXA8 | Purified SirT5, succinyl-peptide AMC, trypsin-coupled fluorescence | inhibition, % at 15 µM | hit rate 1.1% among 330,000 | AID 652115; in the data active = inhibition above about 15%
UCH37 DUB inh = inhibitors of human deubiquitinating enzyme UCH37; hit rate 0.33% among 330,000; purified proteasome/UCH37, Ub-AMC cleavage fluorescence; inhibition, % (no concentration beside the values);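 active = mean inhibition over replicate wells above about 20%, limit read from the data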;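 also: 0% = compound-free wells with enzyme and 100% = wells lacking proteasome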
Target sequence (Q9Y5K5 whole entry, looked up): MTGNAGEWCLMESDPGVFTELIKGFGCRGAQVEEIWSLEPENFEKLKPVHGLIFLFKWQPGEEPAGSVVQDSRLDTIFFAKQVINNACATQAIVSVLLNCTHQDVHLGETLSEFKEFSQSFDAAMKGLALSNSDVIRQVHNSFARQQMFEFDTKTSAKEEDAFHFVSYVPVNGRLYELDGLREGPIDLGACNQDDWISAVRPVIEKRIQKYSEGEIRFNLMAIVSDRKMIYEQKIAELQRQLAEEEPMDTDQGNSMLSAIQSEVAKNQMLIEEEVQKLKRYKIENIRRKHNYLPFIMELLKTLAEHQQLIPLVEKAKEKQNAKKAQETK
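Material: human UCH37 enzyme supplied as purified proteasome complex / Amount: 0.15 nM proteasome as dispensed / Buffer or medium: pH 7.4 Tris-HCl (50 mM) with ovalbumin, ATP-MgCl2, DTT / Times: preincubation 30 min, reaction 25 min, room temperature / Technique: AMC fluorescence from Ub-AMC cleavage, excitation 355 nm, emission 460 nm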
NSD2 inh = blocks human histone methyltransferase NSD2. O96028. NSD2 peptide methylation, AlphaScreen, 120 min. inhibition, % at 12.5 µM. hit rate 0.54% among 310,000. AID 743445; in the data active = inhibition above about 50%
CASP6 VEID inh = inhibitors of human caspase-6; inhibition, % at 12.5 µM; AID 686996; purified caspase-6, Z-VEID-R110 cleavage fluorescence; P55212; hit rate 0.53% among 350,000;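 active = mean inhibition across replicates at least about 35%, with every replicate also reaching that limit, limit read from the data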;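 also: 0% = median of neutral control wells and 100% = no fluorescence left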
* = called active by the depositor; x = no result given.

SMILES	FGF22 binding	SIRT5 block	UCH37 DUB inh	NSD2 inh	CASP6 VEID inh
CNC[C@@H]1Oc2cc(C#CC3(O)CCCC3)ccc2S(=O)(=O)N([C@H](C)CO)C[C@H]1C	0.1	-1.4	x	x	1.8
CN(CCc1ccccc1)C1CCCN(S(=O)(=O)c2cccc(F)c2)C1 (stereo not drawn)	-0.2	0.0	-2.9	12.3	7.2
CSc1ccccc1C(=O)C1CCCN(Cc2cnn(-c3ccccc3)c2)C1 (stereo not drawn)	43.3*	2.5	4.5	7.6	-2.9
Cc1ccc(/C=C/C(=O)c2ccccc(=O)c2O)c(C)c1	-0.1	x	0.9	48.1	39.2*
COc1ccc(C2SCC(=O)N2CCCN(C)C)cc1 (stereo not drawn)	x	x	33.9*	19.2	x
O[C@H]1C[C@H](c2ccccc2)N(Cc2cccs2)C[C@@H]1n1cc(-c2ccc(F)cc2)nn1	0.5	16.3*	x	x	-1.9
COC(=O)[C@]12CCCCC=C1N(Cc1ccc(Cl)cc1Cl)C(=O)[C@H](CC(=O)NCc1cccc(C(F)(F)F)c1)C2	1.5*	19.5*	x	x	-3.0
COCCNc1nc(NCc2ccc(C(C)C)cc2)c2sccc2n1	23.3*	x	x	-0.3	-1.2
Cc1cn(-c2ccccc2)c(C)c1/C=N\Nc1nc(N2CCOCC2)nc(N2CCOCC2)n1	43.1*	8.8	x	3.4	0.3
CN=C(Nc1ccc(C(=O)OC)s1)c1ccccc1	42.2	31.6*	7.1	0.4	-1.4
NNC(=O)Cn1c(-c2ccccc2)cc2ccccc21	0.0	21.2*	0.6	5.9	-0.1
O=S1(=O)CC(N2CCCC2)CN1Cc1cn(Cc2ccccc2)nn1 (stereo not drawn)	0.0	27.8*	x	x	1.5
Cc1ccc(S(=O)(=O)N2[C@@H](c3ccc(Br)cc3)C(C(=O)O)=CC[C@H]2c2ccc(C(C)C)cc2)cc1	-0.2	15.3*	12.0	x	25.6
Cc1ccc(C(C)C)c(OCCCCN2CCNCC2)c1	0.1	17.9*	3.6	5.1	-3.9
CC(=O)c1c(C)nc(-c2ccc(Cl)cc2)nc1N	42.6	-0.6	10.4	x	20.9
O=C(O)c1ccc(NS(=O)(=O)c2ccc(C(=O)Nc3ccccc3)cc2)cc1	-0.1	-0.7	1.4	x	-3.4
O=C(C[C@H]1CC[C@H]2[C@@H](COC[C@H](O)CN2C(=O)c2ccccc2F)O1)NCc1ccc(-c2ccccc2)cc1	-0.4	10.2	x	x	3.0
O=C(Nc1ccccc1N1CCCC1)c1ccc([N+](=O)[O-])cc1Cl	43.9*	1.7	3.9	1.8	0.5
CCN(CC)c1ccc(CNc2nc3ccccc3n2C)cc1	42.9*	-6.0	1.9	x	3.2
CCCNC(=O)N(C)C[C@H]1Oc2cc(C#CCC(C)C)ccc2S(=O)(=O)N([C@@H](C)CO)C[C@@H]1C	-0.1	4.4	x	x	1.9
CN(C)CC(=O)N[C@H]1CC[C@H](CCNC(=O)Nc2ccc(F)cc2)O[C@@H]1CO	-0.2	-1.4	x	x	2.8
CN1C(=O)c2cc(NC(=O)Cc3cccs3)ccc2OC[C@@H]2O[C@H](CC(=O)N[C@@H]3CCN(Cc4ccccc4)C3)CC[C@@H]21	x	-1.2	x	x	x
O=C(Nc1ccccc1N1CCCC1)c1cc(Cl)ccc1Cl	44.5*	1.8	1.9	-1.0	0.8
C[C@H]1CN([C@@H](C)CO)C(=O)c2cc(NS(C)(=O)=O)ccc2O[C@@H]1CN(C)S(=O)(=O)c1cn(C)cn1	-0.2	-4.9	x	x	-0.5
Cc1cc(O)c(C(C)C)cc1N=Nc1ccccc1C(=O)O	-0.1	6.8	19.0	10.0	4.8
SMILES	FGF22 binding	SIRT5 block	UCH37 DUB inh	NSD2 inh	CASP6 VEID inh
CN(C)CC#Cc1ccc([C@@H]2[C@H]3CN(C(=O)c4cccc(F)c4)CC(=O)N3[C@H]2CO)cc1	x	-9.5	x	x	-14.8
COc1ccc(C2CCCN2C(=O)Nc2ccc(C)c(C)c2)cc1OC (stereo not drawn)	-0.1	15.8*	5.3	x	3.5
O=C(NCC[C@H]1CC[C@H](NC(=O)c2cnccn2)[C@@H](CO)O1)Nc1ccc(F)cc1	-0.1	-0.7	x	x	0.4
Cn1c(=O)n(C)c2cc(NS(=O)(=O)c3ccc(Br)s3)ccc21	0.1	-5.2	4.1	-1.2	-3.9
COc1ccc(C[C@H]2CN3C(=NC[C@@H]3Cc3ccc(O)cc3)N2C[C@H](C)NC(=O)CCC2CCCCC2)cc1	0.3	30.6*	2.0	x	6.3
CC(C)c1ccc2[nH]c3c(c2c1)[C@@H]1CCN2C(=O)CCC[C@H](C3)[C@H]12	0.0	34.5*	6.8	x	-1.6
C[C@H]1CN([C@@H](C)CO)S(=O)(=O)c2ccc(-c3cncnc3)cc2O[C@H]1CN(C)Cc1ccc(Oc2ccccc2)cc1	-0.1	27.0*	x	x	-2.8
CO[C@H]1CN(C)C(=O)c2ccc(NS(=O)(=O)c3ccc(C)cc3)cc2OC[C@H](C)N(C)C[C@H]1C	0.1	-1.9	x	x	0.2
Cc1noc(C)c1NC(=O)Nc1cccc2c1O[C@@H](CN(C)Cc1ccccc1)[C@@H](C)CN([C@@H](C)CO)C2=O	-0.4	3.1	x	x	-0.7
Cc1ccsc1C=NNC(=O)CN1CCN(Cc2ccccc2)CC1	x	x	8.1	x	x
CC1Sc2ccc(S(=O)(=O)NCCc3ccc(S(N)(=O)=O)cc3)cc2NC1=O (stereo not drawn)	0.2	-2.6	1.0	0.9	1.2
CN(CC(=O)Nc1ccc(OC(F)(F)F)cc1)C(=O)c1ccccc1SCC(=O)N1CCCC1	-0.2	-0.9	0.1	-4.6	80.6*
C[C@H](CO)N1C[C@H](C)[C@H](CN(C)S(=O)(=O)c2cccs2)Oc2ccc(NC(=O)c3ccncc3)cc2C1=O	-0.3	-6.6	x	x	-2.4
CCOc1ccc2nc(Cl)sc2c1	42.9*	-1.1	0.6	x	-3.6
N#C/C(=C\Nc1ccccc1SC(F)(F)F)c1nc(-c2ccc(F)cc2)cs1	-0.1	18.7*	7.4	-2.5	1.4
Cc1noc(C)c1NC(=O)N(C)C[C@H]1OCCCC[C@@H](C)Oc2ccc(NS(=O)(=O)c3c(C)noc3C)cc2C(=O)N([C@H](C)CO)C[C@@H]1C	-0.1	28.3*	x	x	1.3
CCC(=O)NNC(=O)CCC(=O)Nc1ccc(C)cc1C	43.4*	-1.9	0.6	-2.9	-3.0
Cc1noc(C)c1S(=O)(=O)Nc1ccc2c(c1)C(=O)N([C@H](C)CO)C[C@@H](C)[C@H](CN(C)Cc1ccncc1)OCCCC[C@H](C)O2	-0.2	-4.6	x	x	0.0
CC(=O)Nc1cccc(NC(=S)Nc2ccc(F)c(Cl)c2)c1	1.3*	-7.4	3.2	0.5	3.6
O=C(c1ccc(NS(=O)(=O)c2ccc(F)cc2)cc1)N1CCCCCC1	-0.4	16.7*	3.4	-0.7	3.5
CC(=O)N(C)C[C@@H]1OCc2ccccc2-c2c(n(C)c3ccccc23)C(=O)N([C@H](C)CO)C[C@H]1C	0.1	-2.0	x	x	-1.1
Cc1ccc(-c2ccc3c(c2)O[C@@H](CN(C)Cc2cccnc2)[C@@H](C)CN([C@H](C)CO)S3(=O)=O)cc1	-0.3	4.6	x	x	-1.2
